According to ChEMBL document CHEMBL1147045, “Targeting thioredoxin reductase is a basis for cancer therapy by arsenic trioxide” (2007):
Calls of active or inactive are those of the source. The rule behind the calls is not given here.

Assays:
[1] = system: Escherichia coli; experiment: Inhibition of Escherichia coli thioredoxin upto 5 uM by insulin reduction method
In short: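 25 nM E. coli TrxR plus 2 μM E. coli Trx were preincubated with ATO for 30 min in 50 mM Tris·HCl/1 mM EDTA pH 7.5 with 200 μM NADPH. Then 200 μM NADPH/160 μM insulin was added and A340 followed. Activity was taken as ΔA340/min over the initial 5 min.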

[2] = molecular target: T1, Thioredoxin reductase 1, cytoplasmic (Rattus norvegicus) (UniProt O89049); experiment: Inhibition of NADPH-reduced rat recombinant TrxR1 assessed as […] by DTNB reduction assay
T1 sequence (whole entry): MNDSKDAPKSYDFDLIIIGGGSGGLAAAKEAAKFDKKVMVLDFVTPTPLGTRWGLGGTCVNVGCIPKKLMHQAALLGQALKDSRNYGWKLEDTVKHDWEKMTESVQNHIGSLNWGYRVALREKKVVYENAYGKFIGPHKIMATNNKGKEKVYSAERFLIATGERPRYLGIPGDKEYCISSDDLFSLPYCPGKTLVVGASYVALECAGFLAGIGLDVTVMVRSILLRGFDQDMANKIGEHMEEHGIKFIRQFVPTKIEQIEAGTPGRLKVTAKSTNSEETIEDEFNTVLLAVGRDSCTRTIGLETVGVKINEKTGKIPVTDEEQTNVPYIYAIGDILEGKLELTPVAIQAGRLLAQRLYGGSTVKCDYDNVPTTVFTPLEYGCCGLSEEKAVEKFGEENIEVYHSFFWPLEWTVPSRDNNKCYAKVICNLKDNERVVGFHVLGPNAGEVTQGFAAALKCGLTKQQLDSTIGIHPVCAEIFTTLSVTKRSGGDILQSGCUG
In short: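 Recombinant rat TrxR1 (50 nM), NADPH-reduced, was preincubated with ATO (0.05–5 μM) for 30 min in 50 mM Tris·HCl/1 mM EDTA pH 7.5 with 200 μM NADPH. Activity was then measured with 5 mM DTNB by following A412; the rate was the slope over the initial 2 min. Duplicate experiments; IC50 after 30-min incubation.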

[3] = molecular target: T1, Thioredoxin reductase 1, cytoplasmic (Rattus norvegicus); experiment: Inhibition of NADPH-reduced rat recombinant TrxR1 at 0.1 uM attenuated in presence of 1 mM Glutathione after 30 minis
In short: (§1)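 NADPH-reduced rat TrxR (10 nM) with 2 μM human Trx, with or without 1 mM GSH, was incubated with ATO for 30 min in Tris/EDTA pH 7.5 containing 200 μM NADPH. Trx-system activity was read after adding 200 μM NADPH/160 μM insulin, as ΔA340/min over the initial 5 min.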

[4] = molecular target: T1, Thioredoxin reductase 1, cytoplasmic (Rattus norvegicus); experiment: Inhibition of NADPH-reduced rat recombinant TrxR1 at >0.5 uM attenuated in presence of 1 mM Glutathione after 30 minis; in short: as §1
[5] = system: MCF7; experiment: Reduction of human MCF7 cell growth at 5.0 uM after 48 hrs by XTT assay; assay type: functional, cell-based
In short: (§2)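 MCF-7 cells in RPMI 1640/10% FCS were seeded at 6 × 10^3 cells per well, grown overnight, then exposed to ATO for 24 or 48 h. Medium was replaced with XTT labeling mixture for 3 h and A492 of the formazan read as the measure of proliferation/viability.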

[6] = molecular target: T1, Thioredoxin reductase 1, cytoplasmic (Rattus norvegicus); experiment: Inhibition of NADPH-reduced rat recombinant TrxR1 at 0.25 uM attenuated in presence of 1 mM Glutathione after 30 minis; in short: as §1
[7] = system: MCF7; experiment: Reduction of human MCF7 cell growth at 2.5 uM after 48 hrs by XTT assay; assay type: functional, cell-based; in short: as §2
[8] = system: MCF7; experiment: Inhibition of human MCF7 cell growth after 24 hrs by XTT assay; assay type: functional, cell-based; in short: as §2
[9] = system: MCF7; experiment: Reduction of glutathione synthesis in human MCF7 cells at 25 uM after 25 hrs; assay type: functional; set-up: scale not given: the % may be the effect or the level left

| SMILES | Activity [1] | Activity [2] | Activity [3] | Activity [4] | Activity [5] | Activity [6] | Activity [7] | Activity [8] | Activity [9] [%] |
| --- | --- | --- | --- | --- | --- | --- | --- | --- | --- |
| O=[As][As+](=O)[O-] (centres undefined) | inactive | inactive | Active | inactive | Active | Active | Active | inactive | – |
| CCCCS(=N)(=O)CCC(N)C(=O)O (centres undefined) [BUTHIONINE SULFOXIMINE] | – | – | – | – | – | – | – | – | 80 |
